This is a sample that favours compounds with a hit; in the whole collection about 4% have one here.
OX1R antag-1: antagonists of human orexin 1 receptor (OX1R) | O43613 | OX1R-expressing cells, FRET antagonist read-out | inhibition, % at 6.6 µM | 330,000 tested, 1.8% active; in the data active means inhibition mostly above about 38%, no sharp cut-off; inactive means mostly below about 40%;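 further: 0% = agonist challenge alone and 100% = reference antagonist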
Target sequence (O43613 whole entry, looked up): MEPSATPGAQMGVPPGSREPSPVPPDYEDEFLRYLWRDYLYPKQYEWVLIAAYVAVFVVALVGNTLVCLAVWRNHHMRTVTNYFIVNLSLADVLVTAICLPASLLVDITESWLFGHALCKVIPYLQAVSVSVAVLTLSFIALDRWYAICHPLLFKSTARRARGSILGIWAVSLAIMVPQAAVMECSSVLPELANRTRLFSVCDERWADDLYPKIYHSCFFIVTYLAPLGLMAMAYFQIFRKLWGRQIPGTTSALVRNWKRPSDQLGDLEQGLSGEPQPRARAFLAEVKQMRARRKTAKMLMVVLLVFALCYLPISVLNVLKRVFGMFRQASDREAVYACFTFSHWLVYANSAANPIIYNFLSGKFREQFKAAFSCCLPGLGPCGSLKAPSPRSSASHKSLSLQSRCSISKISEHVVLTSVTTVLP
TAAR1 antag: antagonists of human TAAR1; AID 624466; inhibition, % at 3 µM; CHO RD-HGA16 TAAR1, Fluo-8 calcium fluorescence, antagonist; 360,000 tested, 1.5% active;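 active means inhibition above a per-plate cutoff, the mean inhibition of test compounds on that plate plus 3 SD, cut at about 49% in these data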;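 further: 0% = DMSO plus EC80 beta-PEA response and 100% = DMSO alone without agonist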
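Test system – hTAAR1-expressing CHO RD-HGA16 cells, Gα16-coupled · Also added – β-PEA at EC80 concentration, post-compound challenge · Compound – 3 µM, single point · Incubation – dye loading 75 min at 37 °C, then 30 min room temperature · Measured by – Fluo-8 intracellular calcium dye fluorescence, real-time kinetic reads · Benchmarks – vehicle and agonist controls · Replicates – singlicate, one well per test compound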
CHO parental Ca: counter-screen: ATP calcium response change in parental CHO cells. parental CHO-K1, ATP-induced calcium, Fluo-8 fluorescence. inhibition, % at 5.6 µM. 330,000 tested, 0.63% active. AID 463079;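 active means inhibition above that plate's mean sample inhibition plus 3 SD, cut at about 26% in these data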;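 further: 0% = ATP-challenged DMSO wells and 100% = DMSO wells without ATP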
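Material: Parental CHO cells | Reagent: ATP | Compound dosing: Single nominal dose of 5.6 µM per compound | Detection: Intracellular calcium via Fluo-8 no-wash fluorescent dye | Read-out: % inhibition of ATP-induced calcium mobilization | Benchmarks: Low control ATP plus DMSO, high control DMSO only | Replicates: Singlicate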
OX1R antag-2: human HCRTR1 antagonism; inhibition, % at 5 µM; 330,000 tested, 0.43% active; AID 434989; CHO/OX1R cells, Fluo-8 calcium fluorescence, orexin A; O43613;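 active means inhibition above its plate's threshold, mean inhibition of all tested compounds on the plate plus 3 SD, cut at about 37% in these data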;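 further: 0% = orexin A challenge wells and 100% = SB-334867-A antagonist wells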
TAAR1 agonist: agonists of human TAAR1 | Q96RJ0 | CHO RD-HGA16 TAAR1, Fluo-8 calcium fluorescence; vehicle wells 0%, saturating PEA agonist 100% | activation, % at 3 µM | 360,000 tested, 0.99% active;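 active means activation above the mean activation of all test compounds in the run plus 3 SD, cut at about 38% in these data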
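System: CHO RD-HGA16 cells carrying human TAAR1 plus Gα16; Incubation: 17-24 h seeding, 75 min 37 °C dye, 30 min RT; Measured by: Fluo-8 fluorescence, 5 s baseline then 140 s kinetic read; Control set: DMSO and PEA EC100; Replication: single well for each compound.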
nonsel antag count: nonselective antagonism, TAAR1 counter-screen; counterscreen cell line, calcium fluorescence, antagonist mode; shares compounds with TAAR1 antag; AID 651780; 2,400 tested, 77% active; inhibition, % at 3 µM; in the data active means inhibition above about 22%;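 further: CHO-Ga16 host cells stimulated with ATP at an EC80 level; 0% = agonist EC80 plus vehicle and 100% = vehicle without agonist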
TAAR1 ant conf: confirmation of human TAAR1 antagonists. shares compounds with TAAR1 antag. TAAR1-expressing cells, fluorescence antagonist read-out. inhibition, % at 3 µM. 2,400 tested, 40% active. AID 651785; in the data active means inhibition above about 49%;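 further: CHO-Ga16 host cells challenged with agonist PEA near its EC80; 0% = agonist at EC80 plus vehicle and 100% = vehicle with no agonist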
Ga16 ag counter: nonselective Ga16 agonist in TAAR1 antagonist counter-screen | shares compounds with TAAR1 antag | Ga16-expressing cells, calcium fluorescence, agonist counterscreen | activation, % at 3 µM | 2,400 tested, 18% active; in the data active means activation above about 12%;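 further: 0% = vehicle wells and 100% = saturating stimulus response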
TAAR1 ag count: counter-screen for human TAAR1 antagonists: TAAR1 agonists. shares compounds with TAAR1 antag. hTAAR1 cell line, fluorescence activation, agonist mode. activation, % at 3 µM. 2,400 tested, 2% active. AID 651955; in the data active means activation above about 37%;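 further: CHO cells stably expressing TAAR1 with calcium dye readout; 0% = DMSO vehicle and 100% = full agonist response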
Numbers without * were called inactive; . = not tested or not shown.

SMILES | OX1R antag-1 | TAAR1 antag | CHO parental Ca | OX1R antag-2 | TAAR1 agonist | nonsel antag count | TAAR1 ant conf | Ga16 ag counter | TAAR1 ag count
COc1cc(-c2cc(C(=O)NCc3ccco3)c3ccccc3n2)cc(OC)c1OC | 3 | 57* | -31 | -40 | 11 | 23* | 42 | 8 | 7
CC(=O)Nc1cc(-c2cccc(F)c2)cn2c(-c3ccccc3)cnc12 | . | 61* | . | . | 11 | 35* | 43 | 4 | 8
Cc1ccc2nc(NC(=O)CSCc3ccccc3)sc2c1 | 32 | 50* | -24 | -18 | 29 | 5 | 41 | 8 | 23
COc1ccccc1-c1nc2c3ccccc3nc(=S)n2[nH]1 | 29 | -17 | -4 | -11 | 5 | . | . | . | .
Cc1cc(C)c(S(=O)(=O)N2CCCOC2CNC(=O)C(=O)NCCc2c[nH]c3ccccc23)c(C)c1 (stereo not given) | 36 | 75* | -11 | -12 | 32 | 52* | 68* | 18* | 24
C=CCNC(=O)/C(=C\C=C\c1ccccc1)NC(=O)c1ccccc1Cl | 10 | 62* | -8 | -25 | 13 | 25* | 36 | 6 | 7
CCn1cnc2c(Nc3cc(F)cc(F)c3)nc(C#N)nc21 | 7 | -6 | -10 | -32 | 11 | . | . | . | .
C[C@@H]1CN([C@H](C)CO)C(=O)CCCn2cc(nn2)CO[C@H]1CN(C)S(=O)(=O)c1cn(C)cn1 | . | -7 | . | . | 7 | . | . | . | .
O=C(CCc1nc(-c2ccc(Cl)cc2)no1)NC1CCCCC1 | 21 | 4 | -3 | -10 | 1 | . | . | . | .
CC(C)N1CCN(c2ccc(OC[C@H]3CO[C@](Cn4cncn4)(c4ccc(Cl)cc4Cl)O3)cc2)CC1 | 17 | 70* | -18 | -19 | 29 | 32* | 49* | 15* | 14
CC(C)(C)OC(=O)NCc1ccc(CNC(=O)c2nc[nH]c2C(=O)NCc2ccc(CNC(=O)OC(C)(C)C)cc2)cc1 | 0 | 43 | 2 | 21 | 8 | . | . | . | .
Cc1ccc(CNCC(=O)Nc2ccc(C)cc2Br)cc1 | 6 | -21 | -16 | -21 | 6 | . | . | . | .
Cc1ccccc1C(=O)NNC(=S)NC(=O)COc1ccccc1 | 12 | -21 | -7 | 0 | 1 | . | . | . | .
COc1cc(/C=N/Nc2nc(-c3ccc(S(=O)(=O)N(C)C)cc3)cs2)ccc1O | 8 | 69* | 14 | 6 | 17 | 30* | 43 | 11 | 13
Cc1ccc(-c2nc(CN(C)C3CCOC3)c(C)o2)s1 (stereo not given) | 5 | 17 | -5 | -23 | 3 | . | . | . | .
O=C(/C=C/c1cc([N+](=O)[O-])ccc1OC(F)F)Nc1cccc(OC(F)F)c1 | 37 | 75* | -2 | 3 | 5 | 34* | 65* | 7 | 4
CCCc1nccn1S(=O)(=O)c1cc(OC)ccc1OC | 2 | 7 | 2 | -1 | 6 | . | . | . | .
Cc1nn(C)c(Cl)c1CN1CCC(CO)(CCOc2ccccc2)CC1 | 5 | -17 | -5 | -37 | 2 | . | . | . | .
O=C(Nc1ccc(-c2nnc(-c3ccco3)o2)cc1)C(c1ccccc1)c1ccccc1 | 15 | 74* | -8 | -12 | 18 | 32* | 43 | 6 | 2
O=C(COC(=O)C1CC(O)CN1C(=O)Oc1ccccc1)c1ccc(Br)cc1 (stereo not given) | 11 | -26 | -21 | -30 | 3 | . | . | . | .
COc1cccc(/C=N/Nc2nnc3c(n2)[nH]c2ccccc23)c1OC | 45* | 61* | -13 | 2 | 12 | 17 | 22 | 6 | 3
